Measurements from ChEMBL document CHEMBL3632607, “Identification and SAR of Glycine Benzamides as Potent Agonists for the GPR139 Receptor” (ACS Med Chem Lett, 2015).
Each block holds one compound with its values, some of them ahead of it. The source made the active and inactive calls. The calls are words filed in the database; no cut-off is given here.

Key:
[1] = target: T1, Probable G-protein coupled receptor 139 (Homo sapiens, UniProt Q6DWJ6); experiment: Agonist activity at human GPR139 receptor expressed in HEK293 cells assessed as calcium mobilization by FLIPR assay; assay type: functional, cell-based
T1 sequence (Q6DWJ6 whole entry): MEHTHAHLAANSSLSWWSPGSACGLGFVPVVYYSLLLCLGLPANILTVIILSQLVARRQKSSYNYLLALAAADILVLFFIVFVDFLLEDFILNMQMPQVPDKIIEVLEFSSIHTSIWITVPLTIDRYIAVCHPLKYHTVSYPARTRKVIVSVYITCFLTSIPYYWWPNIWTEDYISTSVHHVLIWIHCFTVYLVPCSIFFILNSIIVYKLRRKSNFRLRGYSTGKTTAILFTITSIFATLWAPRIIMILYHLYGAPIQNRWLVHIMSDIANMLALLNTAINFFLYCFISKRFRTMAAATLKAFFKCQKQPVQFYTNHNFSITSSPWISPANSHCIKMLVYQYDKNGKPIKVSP

[2] = Extraction ratio in human liver microsomes at 1 uM after 1 hr by LC-MS/MS analysis; assay type: ADME; conditions: read-out: ERH
Outline: (§1)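 Extraction ratio is in vitro microsomal clearance divided by Q, the species-specific hepatic blood flow (human or rat).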

[3] = Extraction ratio in rat liver microsomes at 1 uM after 1 hr by LC-MS/MS analysis; assay type: ADME; conditions: read-out: ERH; outline: as §1
[4] = Apparent permeability of the compound in MDCK cells; assay type: ADME, cell-based, Canis lupus familiaris; conditions: dog
Outline: (§2)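 Permeability was measured in MDR1-transfected Madin Darby canine kidney (MDR1-MDCK) cells. Papp is given in units of 1 × 10–6 cm/s. The efflux ratio is Papp basal-to-apical divided by Papp apical-to-basal.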

[5] = Efflux ratio of apparent permeability from basolateral to apical side to apical to basolateral side in MDCK cells; assay type: ADME, cell-based, Canis lupus familiaris; conditions: dog; outline: as §2
[6] = Fraction unbound in human plasma at 0.1 to 10 uM after 6 hrs by LC-MS/MS analysis; assay type: ADME, cell-free
[7] = Fraction unbound in rat plasma at 0.1 to 10 uM after 6 hrs by LC-MS/MS analysis; assay type: ADME, cell-free
[8] = Fraction unbound in rat brain at 0.1 to 10 uM after 6 hrs by LC-MS/MS analysis; assay type: ADME, tissue-based
[9] = Aqueous solubility of the compound in 30 mM phosphate buffer at pH 2 after 3 days; assay type: physicochemical
[10] = Aqueous solubility of the compound in 30 mM phosphate buffer at pH 7 after 3 days; assay type: physicochemical
[11] = target: T2, Cytochrome P450 1A2 (Homo sapiens, UniProt P05177); experiment: Inhibition of CYP1A2 in human liver microsomes using phenacetin as substrate up to 10 uM by LC-MS/MS analysis; assay type: ADME
T2 sequence (P05177 whole entry): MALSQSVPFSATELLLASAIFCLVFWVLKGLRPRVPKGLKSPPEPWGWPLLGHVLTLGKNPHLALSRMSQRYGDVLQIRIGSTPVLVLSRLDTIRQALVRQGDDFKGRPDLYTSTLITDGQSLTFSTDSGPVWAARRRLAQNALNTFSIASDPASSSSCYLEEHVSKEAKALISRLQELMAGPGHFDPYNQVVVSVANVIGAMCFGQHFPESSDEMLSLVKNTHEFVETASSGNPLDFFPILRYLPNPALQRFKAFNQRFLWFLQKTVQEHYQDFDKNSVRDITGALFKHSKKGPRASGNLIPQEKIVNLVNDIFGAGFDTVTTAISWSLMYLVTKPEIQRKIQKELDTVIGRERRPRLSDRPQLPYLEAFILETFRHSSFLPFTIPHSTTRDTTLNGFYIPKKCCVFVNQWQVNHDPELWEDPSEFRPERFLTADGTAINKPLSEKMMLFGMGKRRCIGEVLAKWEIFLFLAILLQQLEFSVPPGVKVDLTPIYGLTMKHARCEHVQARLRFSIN

[12] = target: T3, Cytochrome P450 2C8 (Homo sapiens, UniProt P10632); experiment: Inhibition of CYP2C8 in human liver microsomes using paclitaxel as substrate up to 10 uM by LC-MS/MS analysis; assay type: ADME
T3 sequence (P10632 whole entry): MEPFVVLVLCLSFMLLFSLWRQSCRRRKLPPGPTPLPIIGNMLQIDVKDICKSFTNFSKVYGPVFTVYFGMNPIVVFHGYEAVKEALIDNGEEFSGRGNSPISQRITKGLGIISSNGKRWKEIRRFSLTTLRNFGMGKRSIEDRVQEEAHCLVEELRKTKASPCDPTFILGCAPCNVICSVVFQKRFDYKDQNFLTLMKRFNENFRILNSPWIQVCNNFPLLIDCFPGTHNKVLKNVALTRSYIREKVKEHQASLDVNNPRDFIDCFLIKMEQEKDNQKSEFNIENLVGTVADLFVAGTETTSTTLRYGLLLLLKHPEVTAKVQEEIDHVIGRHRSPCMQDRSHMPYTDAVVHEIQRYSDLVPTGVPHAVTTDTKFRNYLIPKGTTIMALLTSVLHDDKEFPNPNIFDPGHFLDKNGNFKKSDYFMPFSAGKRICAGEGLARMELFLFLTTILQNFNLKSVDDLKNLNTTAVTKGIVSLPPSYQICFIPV

[13] = target: Cytochrome P450 2C9 (Homo sapiens, UniProt P11712); experiment: Inhibition of CYP2C9 in human liver microsomes using diclofenac as substrate up to 10 uM by LC-MS/MS analysis; assay type: ADME
[14] = target: Cytochrome P450 2C19 (Homo sapiens, UniProt P33261); experiment: Inhibition of CYP2C19 in human liver microsomes using S-mephenytoin as substrate up to 10 uM by LC-MS/MS analysis; assay type: ADME
[15] = target: Cytochrome P450 2D6 (Homo sapiens, UniProt P10635); experiment: Inhibition of CYP2D6 in human liver microsomes using dextromethorphan as substrate up to 10 uM by LC-MS/MS analysis; assay type: ADME
[16] = target: Cytochrome P450 3A4 (Homo sapiens, UniProt P08684); experiment: Inhibition of CYP3A4 in human liver microsomes using midazolam as substrate up to 10 uM by LC-MS/MS analysis; assay type: ADME
[17] = target: T4, Protein Gpr142 (Rattus norvegicus) (UniProt F1LWD8); experiment: Agonist activity at rat GPR142 receptor
T4 sequence (whole entry): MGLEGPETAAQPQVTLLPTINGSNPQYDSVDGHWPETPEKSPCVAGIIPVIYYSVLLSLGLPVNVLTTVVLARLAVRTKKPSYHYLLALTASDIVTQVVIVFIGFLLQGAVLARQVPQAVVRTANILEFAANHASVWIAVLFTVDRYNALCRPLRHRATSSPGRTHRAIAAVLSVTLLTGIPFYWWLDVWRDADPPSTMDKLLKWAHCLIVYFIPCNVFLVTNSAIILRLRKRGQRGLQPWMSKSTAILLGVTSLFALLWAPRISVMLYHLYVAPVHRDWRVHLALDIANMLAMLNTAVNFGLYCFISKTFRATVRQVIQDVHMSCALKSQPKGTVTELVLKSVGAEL

[18] = Oral bioavailability in Sprague-Dawley rat at 5 mg/kg; assay type: ADME, organism-based; conditions: in vivo
[19] = Cmax in Sprague-Dawley rat at 5 mg/kg, po; assay type: ADME, organism-based; set-up: dose 5 mg/kg, route oral; conditions: in vivo
[20] = Clearance in Sprague-Dawley rat at 1 mg/kg, iv; assay type: ADME, organism-based; conditions: in vivo
[21] = Half life in Sprague-Dawley rat at 1 mg/kg, iv; assay type: ADME, organism-based; conditions: in vivo
[22] = Volume of distribution at steady state in Sprague-Dawley rat at 1 mg/kg, iv and 5 mg/kg, po; assay type: ADME, organism-based; conditions: in vivo, read-out: Vdss
[23] = AUC in Sprague-Dawley rat at 1 mg/kg, iv and 5 mg/kg, po; assay type: ADME, organism-based; conditions: in vivo
[24] = Ratio of drug level in brain to plasma in Sprague-Dawley rat at 1 mg/kg, iv and 5 mg/kg, po; assay type: ADME, organism-based; conditions: read-out: BPR
[25] = target: T5, Probable G-protein coupled receptor 139 (Homo sapiens) (UniProt Q6DWJ6); experiment: Total binding affinity to human GPR139 receptor expressed in CHO-TRex cells at 10 nM after 60 mins by scintillation counting; assay type: cell-based
T5 sequence (whole entry): T1 sequence (Q6DWJ6 whole entry)
Outline: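 Whole CHO-TRex cells stably expressing human GPR139 were incubated with 10 nM of the tritiated ligand to measure total binding. Nonspecific binding was defined by blocking with 10 μM of an unlabelled reference GPR139 agonist. Specific binding was taken as total minus nonspecific.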

Sequence of Cytochrome P450 2D6 (P10635 whole entry): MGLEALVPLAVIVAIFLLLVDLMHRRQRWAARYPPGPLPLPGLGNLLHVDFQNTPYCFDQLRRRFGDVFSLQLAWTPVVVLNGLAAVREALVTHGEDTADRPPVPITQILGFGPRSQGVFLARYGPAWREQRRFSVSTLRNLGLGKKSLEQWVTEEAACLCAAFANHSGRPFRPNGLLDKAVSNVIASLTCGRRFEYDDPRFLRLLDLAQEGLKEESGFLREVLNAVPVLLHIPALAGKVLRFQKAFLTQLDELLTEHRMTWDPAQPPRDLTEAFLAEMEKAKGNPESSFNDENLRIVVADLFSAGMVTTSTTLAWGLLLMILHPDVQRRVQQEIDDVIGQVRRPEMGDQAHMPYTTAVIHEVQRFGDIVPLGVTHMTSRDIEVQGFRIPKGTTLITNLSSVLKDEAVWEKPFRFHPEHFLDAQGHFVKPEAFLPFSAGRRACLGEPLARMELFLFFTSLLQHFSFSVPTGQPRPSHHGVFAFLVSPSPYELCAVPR
Sequence of Cytochrome P450 2C9 (P11712 whole entry): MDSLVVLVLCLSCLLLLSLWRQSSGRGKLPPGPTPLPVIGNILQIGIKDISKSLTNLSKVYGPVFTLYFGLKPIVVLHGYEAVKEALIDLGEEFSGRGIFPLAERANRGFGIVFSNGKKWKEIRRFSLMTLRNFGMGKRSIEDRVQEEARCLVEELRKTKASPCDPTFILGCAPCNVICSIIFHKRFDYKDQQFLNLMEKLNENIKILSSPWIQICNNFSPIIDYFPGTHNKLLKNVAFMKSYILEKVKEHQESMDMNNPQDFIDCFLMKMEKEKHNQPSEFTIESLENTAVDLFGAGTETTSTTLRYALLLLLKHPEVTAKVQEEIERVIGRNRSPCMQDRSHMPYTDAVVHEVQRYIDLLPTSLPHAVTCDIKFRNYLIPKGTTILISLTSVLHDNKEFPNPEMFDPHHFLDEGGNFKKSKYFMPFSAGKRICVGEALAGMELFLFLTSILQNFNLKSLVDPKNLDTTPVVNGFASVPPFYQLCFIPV
Sequence of Cytochrome P450 2C19 (P33261 whole entry): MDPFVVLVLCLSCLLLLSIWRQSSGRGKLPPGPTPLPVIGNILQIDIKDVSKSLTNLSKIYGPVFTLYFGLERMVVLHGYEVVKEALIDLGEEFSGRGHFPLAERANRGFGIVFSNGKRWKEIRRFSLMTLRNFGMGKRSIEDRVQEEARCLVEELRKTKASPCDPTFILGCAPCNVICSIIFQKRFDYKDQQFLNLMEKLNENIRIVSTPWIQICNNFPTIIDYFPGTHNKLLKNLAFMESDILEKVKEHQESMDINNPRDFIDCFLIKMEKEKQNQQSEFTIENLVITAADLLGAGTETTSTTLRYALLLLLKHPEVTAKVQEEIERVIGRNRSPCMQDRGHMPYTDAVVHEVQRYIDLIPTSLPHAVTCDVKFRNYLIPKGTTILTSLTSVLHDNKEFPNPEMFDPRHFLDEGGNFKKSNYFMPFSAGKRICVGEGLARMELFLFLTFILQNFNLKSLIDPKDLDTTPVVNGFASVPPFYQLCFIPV
Sequence of Cytochrome P450 3A4 (P08684 whole entry): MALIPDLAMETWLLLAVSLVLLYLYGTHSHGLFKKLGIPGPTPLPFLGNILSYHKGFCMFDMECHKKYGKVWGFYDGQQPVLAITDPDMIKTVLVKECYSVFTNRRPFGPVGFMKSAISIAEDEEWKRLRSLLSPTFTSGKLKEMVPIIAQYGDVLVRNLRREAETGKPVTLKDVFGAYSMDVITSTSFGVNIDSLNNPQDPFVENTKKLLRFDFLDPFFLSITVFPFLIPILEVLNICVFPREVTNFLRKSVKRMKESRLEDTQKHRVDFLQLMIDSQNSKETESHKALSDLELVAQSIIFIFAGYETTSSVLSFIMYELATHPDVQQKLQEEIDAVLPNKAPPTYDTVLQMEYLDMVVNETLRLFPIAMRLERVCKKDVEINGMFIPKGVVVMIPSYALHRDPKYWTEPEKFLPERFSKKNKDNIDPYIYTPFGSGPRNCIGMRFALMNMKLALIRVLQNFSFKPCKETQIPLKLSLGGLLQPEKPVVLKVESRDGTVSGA

Compound: C[C@H](NC(=O)CNC(=O)c1ccc(Cl)cc1)c1ccccc1
- EC50 [1]: 118 nM

Compound: C[C@H](NC(=O)CNC(=O)c1cccc(Cl)c1)c1ccccc1
- hepatic extraction ratio at 1 h, 1 µM [2]: 0.3
- hepatic extraction ratio at 1 h, 1 µM [3]: 0.4
- Papp [4]: 32 ×10⁻⁶ cm/s
- efflux ratio [5]: 1.7
- fraction unbound at 6 h, up to 10 µM [6]: 0.1
- fraction unbound at 6 h, up to 10 µM [7]: 0.25
- fraction unbound at 6 h, up to 10 µM [8]: 0.09
- solubility at 72 h [9]: > 35 µM
- solubility at 72 h [10]: > 35 µM
- inhibition (INH) [11]: Not Active
- inhibition (INH) [12]: Not Active
- inhibition (INH) [13]: Not Active
- inhibition (INH) [14]: Not Active
- inhibition (INH) [15]: Not Active
- inhibition (INH) [16]: Not Active
- Activity [17]: inactive
- bioavailability [18]: 49%
- Cmax [19]: 317 ng/mL
- clearance [20]: 53 mL/min/kg
- half-life [21]: 2.5 h
- Vd [22]: 2.1 L/kg
- AUC [23]: 683 ng·h/mL
- Kp [24]: 1.2
- Activity [25]: Active

Compound: C[C@@H](NC(=O)CNC(=O)c1cccc(Cl)c1)c1ccccc1
- EC50 [1]: 2100 nM

Compound: C[C@H](NCCNC(=O)c1cccc(Cl)c1)c1ccccc1
- EC50 [1]: > 10000 nM

Compound: C[C@H](NC(=O)CNC(=O)c1cccc(C#N)c1)c1ccccc1
- EC50 [1]: 59 nM

Compound: C[C@H](NC(=O)CNC(=O)c1ccccc1)c1ccccc1
- EC50 [1]: 162 nM

Compound: COc1cccc(C(=O)NCC(=O)N[C@H](C)c2ccccc2)c1
- EC50 [1]: 1700 nM

Compound: COc1cc(OC)cc(C(=O)NCC(=O)N[C@@H](C)c2ccccc2)c1
- EC50 [1]: 32 nM

Compound: C[C@H](NC(=O)CNCc1cccc(Cl)c1)c1ccccc1
- EC50 [1]: > 10000 nM

Compound: C[C@H](NC(=O)CNC(=O)c1ccccc1Cl)c1ccccc1
- EC50 [1]: 150 nM

Compound: C[C@H](NC(=O)CNC(=O)c1ccc(Cl)c(Cl)c1)c1ccccc1
- EC50 [1]: 193 nM

Compound: COc1cccc(C(=O)N[C@@H](CO)C(=O)N[C@@H](C)c2ccccc2)c1
- EC50 [1]: 283 nM

Compound: COc1cccc(C(=O)N[C@@H](C)C(=O)N[C@@H](C)c2ccccc2)c1
- EC50 [1]: 66 nM

Compound: COc1cccc(C(=O)N[C@H](C)C(=O)N[C@@H](C)c2ccccc2)c1
- EC50 [1]: 440 nM

Compound: C[C@H](NC(=O)CNC(=O)c1cc(Cl)cc(Br)c1)c1ccccc1
- EC50 [1]: 78 nM

Compound: CC(NC(=O)CSC(=O)c1ccccc1)c1ccccc1 (stereo not given)
- EC50 [1]: 670 nM

Compound: COc1cccc(C(=O)N[C@@H](Cc2ccccc2)C(=O)N[C@@H](C)c2ccccc2)c1
- EC50 [1]: 10000 nM

Compound: C[C@H](NC(=O)CNC(=O)c1cccc(F)c1)c1ccccc1
- EC50 [1]: 54 nM

Compound: C[C@H](NC(=O)CNC(=O)c1cccc(Cl)c1Cl)c1ccccc1
- EC50 [1]: 52 nM

More lines, in order of falling EC50 [1], values ahead:

- EC50 [1]: 52 nM
Compound: C[C@H](NC(=O)CNC(=O)c1cccc(C(F)(F)F)c1)c1ccccc1

- EC50 [1]: 46 nM
Compound: C[C@H](NC(=O)CNC(=O)c1cccc(OC(F)(F)F)c1)c1ccccc1

- EC50 [1]: 46 nM
Compound: C[C@H](NC(=O)CNC(=O)c1cc(Cl)cc(Cl)c1)c1ccccc1

- EC50 [1]: 43 nM
Compound: COc1cc(OC)cc(C(=O)NNC(=O)Nc2cccc3ccccc23)c1

- EC50 [1]: 40 nM
Compound: C[C@H](NC(=O)CNC(=O)c1cc(Cl)ccc1Cl)c1ccccc1

- EC50 [1]: 33 nM
- hepatic extraction ratio at 1 h, 1 µM [2]: 0.3
- hepatic extraction ratio at 1 h, 1 µM [3]: 0.8
- Papp [4]: 16 ×10⁻⁶ cm/s
- efflux ratio [5]: 5.5
- fraction unbound at 6 h, up to 10 µM [6]: 0.14
- fraction unbound at 6 h, up to 10 µM [7]: 0.36
- fraction unbound at 6 h, up to 10 µM [8]: 0.16
- solubility at 72 h [9]: > 35 µM
- solubility at 72 h [10]: > 35 µM
- inhibition (INH) [11]: Not Active
- inhibition (INH) [12]: Not Active
- inhibition (INH) [13]: Not Active
- inhibition (INH) [14]: Not Active
- inhibition (INH) [15]: Not Active
- inhibition (INH) [16]: Not Active
Compound: COc1cccc(C(=O)NCC(=O)N[C@@H](C)c2ccccc2)c1

- EC50 [1]: 24 nM
Compound: Cc1cccc(C(=O)NCC(=O)N[C@@H](C)c2ccccc2)c1

- EC50 [1]: 24 nM
Compound: C[C@H](NC(=O)CNC(=O)c1cc(F)cc(Cl)c1)c1ccccc1
